CAL PDZ FP-1: inhibitors of human CAL PDZ peptide binding; Q9HD26; purified CAL PDZ, TMR-peptide fluorescence polarization, 1 h; inhibition, % at 24.9 µM; hit rate 0.92% among 300,000; AID 602252;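 active means mean inhibition of at least 30% with at least half of replicates also reaching 30%; inconclusive means no clear call, values can overlap the other calls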;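 further: 0% = DMSO neutral control and 100% = excess unlabeled competitor peptide PRC23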
CAL PDZ FP-2: human CAL PDZ-peptide interaction inhibition; Q9HD26; purified CAL PDZ, TMR-peptide fluorescence polarization, 1 h; inhibition, % at 20 µM; hit rate 0.02% among 330,000; AID 504414;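 active means highest replicate inhibition of at least 40%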;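 further: plate controls were DMSO neutral control wells for no effect and unlabeled competitor peptide control wells for full effect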
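Material: tagged CAL PDZ protein CerCALP, purified; buffer or medium: sodium phosphate/NaCl buffer pH 7.4 with TCEP, IgG, Thesit; also added: fluorescent TMR peptide probe; schedule: 1 h incubation at room temperature before polarization reading; technique: fluorescence polarization from S- and P-plane intensities, G-factor corrected; control set: unlabelled peptide and DMSO controls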
ALR inh: inhibitors of human sulfhydryl oxidase ALR | inhibition, % (test concentration not listed) | purified ALR, DTT oxidation, H2O2 HRP-luminol luminescence | hit rate 3.8% among 290,000;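 active means mean replicate inhibition above about 79%, with every replicate also reaching it, limit read from the data; inconclusive means only one of the two criteria met; inactive means mean below limit and not every replicate reaching it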
Target sequence (P55789 whole entry, looked up): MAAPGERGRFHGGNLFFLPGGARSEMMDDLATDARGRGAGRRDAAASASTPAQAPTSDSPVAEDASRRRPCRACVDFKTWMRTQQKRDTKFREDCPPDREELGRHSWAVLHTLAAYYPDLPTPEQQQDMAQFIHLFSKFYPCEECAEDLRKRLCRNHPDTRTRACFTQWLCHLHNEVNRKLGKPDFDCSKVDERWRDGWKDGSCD
Rtt109 HAT inh: C. albicans Rtt109 histone acetyltransferase inhibition; purified Rtt109/Vps75, ThioGlo CoA-SH fluorescence, 4 h; inhibition, % at 34.9 µM; hit rate 0.16% among 330,000;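 active means inhibition of at least 50% in every replicate; inconclusive means best replicate reaches 50% inhibition but some replicates fall short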
Target sequence (Q5AAJ8 whole entry, looked up): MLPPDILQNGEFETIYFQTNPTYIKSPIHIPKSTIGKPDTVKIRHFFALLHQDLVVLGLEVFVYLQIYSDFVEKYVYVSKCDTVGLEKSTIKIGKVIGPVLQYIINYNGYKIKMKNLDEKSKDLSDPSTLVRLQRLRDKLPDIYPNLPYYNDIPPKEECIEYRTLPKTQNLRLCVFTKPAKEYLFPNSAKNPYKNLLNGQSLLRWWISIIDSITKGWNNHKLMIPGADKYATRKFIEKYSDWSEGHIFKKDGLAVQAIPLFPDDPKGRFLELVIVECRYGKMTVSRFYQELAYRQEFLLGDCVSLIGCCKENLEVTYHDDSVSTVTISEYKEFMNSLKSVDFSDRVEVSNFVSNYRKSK
DYRK1A inh: Dyrk1A (rat) kinase inhibition; hit rate 0.43% among 310,000; Q63470; inhibition, % at 12.5 µM; ADP-Glo luminescence, NFATc1 peptide; AID 504441; in the data active means inhibition above about 50%;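 further: plate controls were vehicle with enzyme for no effect and no enzyme for full effect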
Active calls of the source: *; ? = inconclusive; / = not tested or not shown; + = active, no number. Shown are actives, neighbours in structure and some others; about 4.3% of the full set was active somewhere.

SMILES | CAL PDZ FP-1 | CAL PDZ FP-2 | ALR inh | Rtt109 HAT inh | DYRK1A inh
COc1ccccc1NS(=O)(=O)c1cccc(C(=O)NCC(c2ccc(F)cc2)N2CCOCC2)c1 (centres undefined) | -2 | -3 | 1 | 9 | 2
COc1ccc(-c2noc(CNC(=O)c3ccoc3C)n2)cc1OC | -3 | -1 | -34 | 8 | 0
COc1cc(Cl)c(C)cc1NC(=O)CSc1cc(Cl)ccc1Cl | -2 | -1 | -4 | -17 | /
CC(C)(C)C(=O)Nc1nnc(SCC(=O)NC2CCCC2)s1 | 1 | -3 | 3 | -5 | -2
Cc1nn2c(NCCOCCO)c3c(nc2c1-c1ccccc1)CCCC3 | / | 1 | 86* | 2 | 0
COc1ccc(CN2C[C@H]3CCCN3c3cc(Br)ccc3S2(=O)=O)cc1 | -1 | -1 | / | 0 | /
Cc1sc2ncnc(SCc3ccco3)c2c1C | -8 | 0 | 91* | -3 | 6
CSCc1ccc(C(=O)NCc2ccc(F)cc2)cc1 | -1 | -2 | 98* | ? | 0
O=C1CC(c2ccc(O)cc2)Oc2ccccc21 (centres undefined) | 7 | -3 | ? | 7 | 11
O=C1CS/C(=N\C(=O)N2c3ccccc3Sc3ccccc32)N1 | / | -3 | 99* | -2 | 0
Cc1ccc2nc(-c3ccc(NC(=S)NCCC(C)C)cc3)sc2c1 | + | -2 | 4 | -3 | -1
CC1(C)CC2(CC(C)(C(=O)CSc3nc4ccccc4s3)OC2=O)C(=O)O1 (centres undefined) | -2 | -2 | 91* | 2 | 6
O=c1cc(O)c2c(=O)n(-c3ccccc3)c3c(c2o1)CCCCCC3 | -1 | -3 | 13 | -8 | -1
O=C(CSc1ccc(-c2cccs2)nn1)c1cccs1 | -2 | -2 | -2 | 13 | /
O=C(CN(Cc1ccco1)C(=O)c1cccc(F)c1)Nc1ccccc1C(F)(F)F | / | -1 | -1 | 6 | 7
S=C(NCC1CCCO1)NC1CCCC1 (centres undefined) | 2 | -2 | -3 | / | 2
COc1ccc(N(CC(=O)Nc2ccccc2F)S(=O)(=O)c2ccc(C)c([N+](=O)[O-])c2)cc1 | 8 | 0 | -19 | 8 | 0
O=C(CSc1nc2ccccc2[nH]1)NCC1CCCO1 (centres undefined) | 40* | -2 | -15 | -8 | 1
C/C(=N/NC(=O)CN1CCN(S(=O)(=O)c2ccc(C)cc2)CC1)c1cccc(O)c1 | -2 | 0 | 25 | 7 | -6
O=C(O)c1cc(NCc2ccc(F)cc2)ccc1N1CCOCC1 | -1 | 0 | 97* | 3 | 7
Cc1ccc(NC(=O)CSc2nc(=O)cc(N)n2CCc2ccccc2)cc1 | 4 | -1 | 99* | 27 | 5
CC(OC(=O)CSc1ccc(F)cc1)C(=O)NC1(C#N)CCCCC1 (centres undefined) | 4 | 0 | -1 | -21 | -6
Cc1cc(C)n2nc(SCCOc3ccccc3F)nc2n1 | 2 | 0 | 2 | -13 | /
Cc1cccc(NC(=S)Nc2ccc(N3CCOCC3)cc2)c1C | 4 | -1 | 99* | 20 | 3
COc1ccc(C(=O)COC(=O)/C=C/c2ccco2)cc1F | 65* | -1 | 1 | 2 | /
SMILES | CAL PDZ FP-1 | CAL PDZ FP-2 | ALR inh | Rtt109 HAT inh | DYRK1A inh
Cc1nnc(NC(=O)CSc2ccc(-c3ccco3)nn2)s1 | 1 | 0 | 97* | 3 | /
CN(C)CCCn1c2c(c(SCC(=O)Nc3nccs3)nc1=O)CCC2 | -1 | -2 | 99* | 6 | 9
CCCCCCN1C=CC(=C/C=C(\C#N)C(=O)OCC)C=C1 | 0 | 2 | 5 | 2 | /
Cc1cc(C(=O)CSc2n[nH]c(N)n2)c(C)n1C1CC1 | -1 | -1 | 7 | -3 | -6
CC1(C)Cc2c(cnn2-c2cccc(F)c2)C(NC(=O)CN2CCCC2=O)C1 (centres undefined) | -2 | -2 | -4 | -3 | -6
CNc1nn(-c2cccc(Cl)c2)nc1N | -1 | -2 | 99* | 9 | 10
Nc1nnc(-c2cccc(F)c2)s1 | / | -1 | -8 | 7 | 23
CCc1cccc(C)c1NC(=O)CO/N=C(\N)CC(=O)NC1CCCCC1 | 5 | 0 | 3 | 2 | 3
CSc1nnc(SCC(=O)NC(=O)c2ccccc2)s1 | -3 | -2 | / | -3 | 23
CC(C)(C)NC(=O)CSc1nc2ccc(Nc3nc(N4CCOCC4)nc(N4CCOCC4)n3)cc2s1 | 0 | -2 | 99* | 5 | -47
Cc1ccc(CNC(=O)CS(=O)Cc2nc(-c3ccccc3F)oc2C)cc1 (centres undefined) | -2 | -3 | 96* | -4 | -5
Cc1cc(C)n(-c2ccc(C(=O)OCC(=O)NCc3ccco3)cc2)n1 | 40* | / | -5 | 2 | /
COc1ccc(-c2noc(CSc3nc(N)c(-c4ccccc4)c(=O)[nH]3)n2)cc1OC | -2 | -3 | 100* | -5 | -2
CSc1sc(C(=O)N2CCCCC2)c(-c2cccs2)c1C#N | / | -2 | -2 | 4 | 9
COCc1ccc(C(=O)N2CCCC(Nc3ccc(F)c(F)c3)C2)s1 (centres undefined) | 16 | -1 | 63 | -4 | -2
CCOC(=O)N1CCN(C(=O)c2ccc(NC(C)=O)cc2)CC1 | 1 | -1 | -2 | -3 | -7
CCN(CCNC(=O)C1CC(=O)N(CCc2ccccc2)C1)c1ccccc1 (centres undefined) | 2 | 0 | 99* | 2 | 4
O=C(CCCO)NNc1c2ccccc2nc2ccccc12 | / | -1 | 99* | 5 | 7
CN1/C(=C\C=C(/C#N)C(=O)Nc2ccccc2F)C(C)(C)c2ccccc21 | 1 | 0 | -16 | 4 | -1
COc1ccc(CNC(=O)CCN2C(=S)NC(C)(C)CC2C)cc1 (centres undefined) | 65* | -2 | / | -9 | 0
O=C1/C(=C/c2ccncc2)SC(=S)N1Nc1ccccc1 | / | / | 99* | / | /
CCOC(=O)Cc1csc(NC(=O)CSC2=NCCS2)n1 | -1 | -2 | 99* | -6 | -5
Cc1ccc(CN2CCSc3ccc(C(=O)N4CCN(c5ncccn5)CC4)cc32)cc1 | -3 | 1 | 6 | 8 | 0
CCCOc1ccc2cc(C(=O)NCc3ccccc3)c(=O)oc2c1 | 7 | 0 | -4 | -31 | -3
COc1ccccc1NC(=O)C1Cc2ccccc2CN1C(=O)c1ccco1 (centres undefined) | 0 | -1 | / | 1 | -3
Cc1nnc(SCC(=O)Nc2nccs2)s1 | 79* | 1 | -6 | 1 | /
